Measurements reported in ChEMBL document CHEMBL1140994, “Ranking the selectivity of PubChem screening hits by activity-based protein profiling: MMP13 as a case study” (Bioorg Med Chem, 2009).
Activity calls are given as the source filed them. No cut-off for these calls is given here.

Assays:
[1] = molecular target: Collagenase 3 (Homo sapiens, UniProt P45452); test: Inhibition of human recombinant MMP13 by HxBPyne probe-based competitive activity based protein profiling assay
[2] = molecular target: T1, Disintegrin and metalloproteinase domain-containing protein 8 (Homo sapiens) (UniProt P78325); test: Inhibition of human recombinant ADAM8 at 200 uM by HxBPyne probe-based competitive activity based protein profiling assay in presence of 5 uM HxBpane competitor
T1 sequence (whole entry): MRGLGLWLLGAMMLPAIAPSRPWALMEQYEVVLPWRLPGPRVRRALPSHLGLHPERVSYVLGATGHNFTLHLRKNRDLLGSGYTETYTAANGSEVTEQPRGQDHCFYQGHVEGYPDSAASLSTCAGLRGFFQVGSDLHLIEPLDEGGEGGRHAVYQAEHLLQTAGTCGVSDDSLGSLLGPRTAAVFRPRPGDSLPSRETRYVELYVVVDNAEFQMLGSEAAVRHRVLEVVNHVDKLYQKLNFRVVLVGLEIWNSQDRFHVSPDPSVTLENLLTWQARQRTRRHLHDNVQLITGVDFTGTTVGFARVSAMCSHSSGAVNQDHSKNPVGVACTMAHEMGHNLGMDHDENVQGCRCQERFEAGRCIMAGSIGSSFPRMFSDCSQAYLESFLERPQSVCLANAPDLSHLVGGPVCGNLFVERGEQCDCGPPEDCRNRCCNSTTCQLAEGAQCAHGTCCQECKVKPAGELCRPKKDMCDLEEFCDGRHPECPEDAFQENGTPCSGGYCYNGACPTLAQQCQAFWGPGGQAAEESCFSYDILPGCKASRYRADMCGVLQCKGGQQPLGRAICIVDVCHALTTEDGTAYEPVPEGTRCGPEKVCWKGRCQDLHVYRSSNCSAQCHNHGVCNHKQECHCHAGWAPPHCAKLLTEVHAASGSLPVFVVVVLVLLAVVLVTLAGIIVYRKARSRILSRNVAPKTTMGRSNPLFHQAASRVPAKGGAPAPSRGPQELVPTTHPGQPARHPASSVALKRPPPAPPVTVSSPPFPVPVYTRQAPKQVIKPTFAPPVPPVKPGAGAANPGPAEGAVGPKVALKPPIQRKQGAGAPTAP
In short: (§1)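 Recombinant enzyme at 0.5 μM final in mouse liver soluble proteome (1 mg protein/mL in PBS). HxBPyne probe cocktail 0.5 μM total final, with inhibitor 200 μM or DMSO. Preincubated 30 min on ice, then UV 365 nm for 1 h on ice. Rhodamine-azide click chemistry, 1 h RT in dark. SDS-PAGE with in-gel fluorescence; band intensity given as % of DMSO control.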

[3] = molecular target: T2, A disintegrin and metalloproteinase with thrombospondin motifs 5 (Homo sapiens) (UniProt Q9UNA0); test: Inhibition of human recombinant ADAMTS5 at 200 uM by HxBPyne probe-based competitive activity based protein profiling assay in presence of 5 uM HxBpane competitor; in short: as §1
T2 sequence (whole entry): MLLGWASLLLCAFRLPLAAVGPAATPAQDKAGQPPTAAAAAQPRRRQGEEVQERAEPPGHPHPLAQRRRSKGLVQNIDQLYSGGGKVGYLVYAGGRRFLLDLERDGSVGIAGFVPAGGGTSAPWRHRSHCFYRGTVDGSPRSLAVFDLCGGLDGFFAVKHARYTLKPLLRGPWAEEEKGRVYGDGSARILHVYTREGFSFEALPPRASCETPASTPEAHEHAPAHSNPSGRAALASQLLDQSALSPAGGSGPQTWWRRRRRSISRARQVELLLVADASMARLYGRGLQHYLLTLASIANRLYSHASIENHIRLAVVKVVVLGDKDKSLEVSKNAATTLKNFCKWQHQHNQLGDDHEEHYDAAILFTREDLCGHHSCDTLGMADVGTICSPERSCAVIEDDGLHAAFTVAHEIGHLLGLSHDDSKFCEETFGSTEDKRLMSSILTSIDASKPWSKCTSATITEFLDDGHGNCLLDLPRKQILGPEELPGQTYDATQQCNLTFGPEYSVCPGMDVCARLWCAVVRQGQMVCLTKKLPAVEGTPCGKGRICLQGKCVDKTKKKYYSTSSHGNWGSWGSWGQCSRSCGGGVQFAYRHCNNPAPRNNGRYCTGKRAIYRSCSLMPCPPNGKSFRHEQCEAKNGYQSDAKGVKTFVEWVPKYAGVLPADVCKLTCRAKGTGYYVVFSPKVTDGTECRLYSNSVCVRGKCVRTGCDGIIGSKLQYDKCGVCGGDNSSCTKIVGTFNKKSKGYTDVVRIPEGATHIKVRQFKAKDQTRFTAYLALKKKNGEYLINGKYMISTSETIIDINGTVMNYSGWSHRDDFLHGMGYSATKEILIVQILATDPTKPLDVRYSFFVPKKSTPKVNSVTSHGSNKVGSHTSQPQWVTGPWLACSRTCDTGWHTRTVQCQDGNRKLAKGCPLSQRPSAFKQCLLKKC

[4] = molecular target: Interstitial collagenase (Homo sapiens) (UniProt P03956); test: Inhibition of human recombinant MMP1 at 200 uM by HxBPyne probe-based competitive activity based protein profiling assay in presence of 5 uM HxBpane competitor; in short: as §1
[5] = molecular target: Matrilysin (Homo sapiens) (UniProt P09237); test: Inhibition of human recombinant MMP7 at 200 uM by HxBPyne probe-based competitive activity based protein profiling assay in presence of 5 uM HxBpane competitor; in short: as §1
[6] = molecular target: Disintegrin and metalloproteinase domain-containing protein 12 (Homo sapiens) (UniProt O43184); test: Inhibition of human recombinant ADAM12 at 200 uM by HxBPyne probe-based competitive activity based protein profiling assay in presence of 200 uM HxBpane competitor
In short: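 Metalloprotease at 1.6 μM final in PBS, without liver proteome. HxBPyne probe cocktail 20 μM final, with inhibitor 200 μM or DMSO. Preincubated 30 min on ice, then irradiated 365 nm for 1 h on ice. Rhodamine-azide click chemistry, then SDS-PAGE and in-gel fluorescence scanning. Integrated band intensity expressed as % of DMSO control.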

[7] = molecular target: Disintegrin and metalloproteinase domain-containing protein 17 (Homo sapiens) (UniProt P78536); test: Inhibition of human recombinant ADAM17 at 200 uM by HxBPyne probe-based competitive activity based protein profiling assay in presence of 5 uM HxBpane competitor; in short: as §1
Sequence of Disintegrin and metalloproteinase domain-containing protein 17 (Homo sapiens) (P78536 whole entry, the tested form may be a part): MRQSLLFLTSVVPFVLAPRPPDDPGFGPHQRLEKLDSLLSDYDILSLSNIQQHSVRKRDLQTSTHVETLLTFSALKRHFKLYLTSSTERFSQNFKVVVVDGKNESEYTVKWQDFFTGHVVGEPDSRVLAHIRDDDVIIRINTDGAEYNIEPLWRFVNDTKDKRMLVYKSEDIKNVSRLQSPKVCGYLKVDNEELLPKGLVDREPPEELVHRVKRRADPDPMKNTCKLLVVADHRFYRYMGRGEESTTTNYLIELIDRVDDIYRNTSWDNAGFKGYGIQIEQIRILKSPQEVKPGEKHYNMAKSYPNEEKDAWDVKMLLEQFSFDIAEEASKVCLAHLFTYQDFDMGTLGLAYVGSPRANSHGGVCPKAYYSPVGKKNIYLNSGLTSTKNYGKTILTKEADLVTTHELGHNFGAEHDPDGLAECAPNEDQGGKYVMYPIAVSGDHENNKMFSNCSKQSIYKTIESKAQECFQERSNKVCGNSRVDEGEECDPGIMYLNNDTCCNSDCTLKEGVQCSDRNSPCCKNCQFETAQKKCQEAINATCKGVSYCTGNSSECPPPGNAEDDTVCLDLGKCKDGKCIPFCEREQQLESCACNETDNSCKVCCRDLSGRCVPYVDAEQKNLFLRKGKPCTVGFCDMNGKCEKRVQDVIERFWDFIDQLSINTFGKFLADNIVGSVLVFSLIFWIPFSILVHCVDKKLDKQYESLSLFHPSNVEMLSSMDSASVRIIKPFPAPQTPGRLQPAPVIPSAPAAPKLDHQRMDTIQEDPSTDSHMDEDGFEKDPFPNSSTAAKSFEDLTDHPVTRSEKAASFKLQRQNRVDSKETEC

Sequence of Interstitial collagenase (Homo sapiens) (P03956 whole entry): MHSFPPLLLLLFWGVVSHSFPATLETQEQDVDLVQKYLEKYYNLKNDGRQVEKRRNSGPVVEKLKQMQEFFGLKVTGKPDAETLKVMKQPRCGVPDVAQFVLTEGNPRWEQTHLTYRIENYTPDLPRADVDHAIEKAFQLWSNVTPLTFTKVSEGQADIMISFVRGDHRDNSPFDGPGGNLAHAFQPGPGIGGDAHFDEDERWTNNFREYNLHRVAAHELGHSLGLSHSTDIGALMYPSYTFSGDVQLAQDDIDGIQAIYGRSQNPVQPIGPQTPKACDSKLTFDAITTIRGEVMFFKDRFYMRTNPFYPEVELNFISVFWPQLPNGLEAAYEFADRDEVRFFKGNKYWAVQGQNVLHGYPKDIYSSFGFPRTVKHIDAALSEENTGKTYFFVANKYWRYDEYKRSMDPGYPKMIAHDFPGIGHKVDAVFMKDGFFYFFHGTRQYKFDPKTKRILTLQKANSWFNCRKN
Sequence of Matrilysin (Homo sapiens) (P09237 whole entry, the tested form may be a part): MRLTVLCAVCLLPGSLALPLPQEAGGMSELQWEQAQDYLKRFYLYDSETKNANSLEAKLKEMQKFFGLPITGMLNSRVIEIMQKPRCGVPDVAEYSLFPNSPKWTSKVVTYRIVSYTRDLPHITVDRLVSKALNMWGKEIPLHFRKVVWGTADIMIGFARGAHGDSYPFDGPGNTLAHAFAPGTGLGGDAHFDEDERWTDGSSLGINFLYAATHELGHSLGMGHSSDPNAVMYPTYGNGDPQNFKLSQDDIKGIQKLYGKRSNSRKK
Sequence of Disintegrin and metalloproteinase domain-containing protein 12 (Homo sapiens) (O43184 whole entry, the tested form may be a part): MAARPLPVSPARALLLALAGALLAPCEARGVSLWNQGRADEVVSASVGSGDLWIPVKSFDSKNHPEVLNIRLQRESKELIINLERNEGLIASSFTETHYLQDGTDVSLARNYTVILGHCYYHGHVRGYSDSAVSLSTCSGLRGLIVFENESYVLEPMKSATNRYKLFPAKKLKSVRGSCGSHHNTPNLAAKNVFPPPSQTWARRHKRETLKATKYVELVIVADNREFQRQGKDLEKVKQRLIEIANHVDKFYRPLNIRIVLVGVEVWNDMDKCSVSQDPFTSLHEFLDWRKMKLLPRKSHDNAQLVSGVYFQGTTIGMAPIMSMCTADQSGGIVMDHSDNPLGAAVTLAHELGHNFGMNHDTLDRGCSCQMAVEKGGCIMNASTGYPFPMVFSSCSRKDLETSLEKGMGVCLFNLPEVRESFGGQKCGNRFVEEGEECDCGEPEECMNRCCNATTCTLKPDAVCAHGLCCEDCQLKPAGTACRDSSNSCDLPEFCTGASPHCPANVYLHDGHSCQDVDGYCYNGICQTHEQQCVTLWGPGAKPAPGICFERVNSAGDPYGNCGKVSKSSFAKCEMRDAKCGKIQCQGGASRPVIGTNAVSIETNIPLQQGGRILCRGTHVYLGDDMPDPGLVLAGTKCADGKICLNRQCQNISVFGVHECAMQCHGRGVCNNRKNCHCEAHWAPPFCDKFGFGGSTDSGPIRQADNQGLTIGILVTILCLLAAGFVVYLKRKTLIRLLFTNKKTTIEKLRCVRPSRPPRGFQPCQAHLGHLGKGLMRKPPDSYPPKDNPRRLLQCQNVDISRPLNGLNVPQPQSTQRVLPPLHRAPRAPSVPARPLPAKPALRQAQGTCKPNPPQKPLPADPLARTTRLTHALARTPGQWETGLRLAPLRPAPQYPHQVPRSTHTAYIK

Oc1nc(SCc2ccc(Cl)cc2)nc2c1CCC2
IC50 [1]: 3.8 µM
Activity [2]: inactive
Activity [3]: inactive
Activity [4]: inactive
Activity [5]: inactive
Activity [6]: inactive
Activity [7]: inactive

COc1ccc(CSc2nc(C)cc(O)n2)cc1
IC50 [1]: 20 µM
Activity [2]: inactive
Activity [3]: inactive
Activity [4]: inactive
Activity [5]: inactive
Activity [6]: inactive
Activity [7]: inactive
